Experimental data taken from ChEMBL document CHEMBL4390678, “Structure-Activity Relationship of Purine and Pyrimidine Nucleotides as Ecto-5'-Nucleotidase (CD73) Inhibitors” (J Med Chem, 2019).
Active and inactive are the calls of the source. The rule behind the calls is not given here.

Key:
5'-nucleotidase [1] = target: T1, 5'-nucleotidase (Rattus norvegicus, UniProt P21588); test: Inhibition of recombinant rat C-terminal His-tagged soluble form of CD73 expressed in baculovirus infected Sf9 insect cells using [2,8-3H]AMP as substrate measured after 25 mins by scintillation counting method
T1 sequence (P21588 whole entry): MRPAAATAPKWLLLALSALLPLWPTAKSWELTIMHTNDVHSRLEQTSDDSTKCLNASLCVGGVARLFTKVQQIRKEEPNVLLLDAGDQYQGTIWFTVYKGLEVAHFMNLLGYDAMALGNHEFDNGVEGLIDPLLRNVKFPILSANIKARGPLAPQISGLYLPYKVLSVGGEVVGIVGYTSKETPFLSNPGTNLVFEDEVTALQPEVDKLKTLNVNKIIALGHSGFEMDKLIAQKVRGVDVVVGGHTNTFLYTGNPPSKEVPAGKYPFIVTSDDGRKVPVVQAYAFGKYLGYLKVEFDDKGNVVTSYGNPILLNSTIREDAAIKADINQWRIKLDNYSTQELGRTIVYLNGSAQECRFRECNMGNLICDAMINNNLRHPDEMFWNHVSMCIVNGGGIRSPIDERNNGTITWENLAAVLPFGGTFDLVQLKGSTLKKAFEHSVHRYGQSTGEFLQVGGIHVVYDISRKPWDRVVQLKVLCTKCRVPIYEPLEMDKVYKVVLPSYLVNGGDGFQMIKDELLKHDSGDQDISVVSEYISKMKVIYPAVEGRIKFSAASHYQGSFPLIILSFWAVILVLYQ
How it was run: (§1)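 Enzyme is soluble rat CD73 from Sf9 cells, 1.63 ng per vial, in 25 mM Tris, 140 mM NaCl, 25 mM NaH2PO4, pH 7.4. […] Stopped by LaCl3 precipitation and GF/B filtration, then counted. Each compound first screened at 1 µM.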

[2] = target: T2, 5'-nucleotidase (Rattus norvegicus) (UniProt P21588); test: Inhibition of recombinant rat C-terminal His-tagged soluble form of CD73 expressed in baculovirus infected Sf9 insect cells at 1 uM using [2,8-3H]AMP as substrate measured after 25 mins by scintillation counting method relative to control; how it was run: as §1
T2 sequence (whole entry): T1 sequence (P21588 whole entry)

5'-nucleotidase [3] = target: T3, 5'-nucleotidase (Homo sapiens, UniProt P21589); test: Inhibition of recombinant human C-terminal His-tagged soluble form of CD73 expressed in baculovirus infected Sf9 insect cells using [2,8-3H]AMP as substrate measured after 25 mins by scintillation counting method
How it was run: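 Soluble human CD73 lacking the GPI signal, with a C-terminal 6xHis tag, secreted from baculovirus-infected Sf9 cells and purified on Ni-NTA; 0.365 ng per vial. […] Product separated by lanthanum chloride precipitation and filtration, then scintillation counted.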

5'-nucleotidase [4] = target: T3, 5'-nucleotidase; test: Inhibition of CD73 in human MDA-MB-231 cell membranes using [2,8-3H]AMP as substrate measured after 25 mins by scintillation counting method
How it was run: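 MDA-MB-231 membranes (7.4 ng protein per vial) in 25 mM Tris, 140 mM NaCl, 25 mM NaH2PO4, pH 7.4. […] Stopped with cold LaCl3/acetate buffer pH 4.0 and filtered on GF/B. Background-subtracted and normalized to the uninhibited control.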

P2Y purinoceptor 6 [5] = target: T4, P2Y purinoceptor 6 (Homo sapiens, UniProt Q15077); test: Agonist activity at human P2Y6 receptor expressed in human 1321N1 cells assessed as induction of calcium mobilization by calcium-4 dye based FLIPR assay; type: functional, cell-based
P2Y purinoceptor 14 = target: T5, P2Y purinoceptor 14 (Homo sapiens, UniProt Q15391); test: (§2) Displacement of 6-Amino-9-(2-carboxy-4-((6-(4-(4-(4-(4-(3-carboxy-6-(4-(trifluoromethyl)phenyl)-naphthalen-1-yl)phenyl)piperidin-1-yl)butyl)-1H-1,2,3-triazol-1-yl)hexyl)carbamoyl)-phenyl)-3-iminio-5-sulfo-3H-xanthene-4-sulfonate from recombinant human P2Y14 receptor expressed in CHO cells preincubated for 30 mins followed by tracer addition and measured after 30 mins by flow cytometry; type: cell-based
T5 sequence (Q15391 whole entry): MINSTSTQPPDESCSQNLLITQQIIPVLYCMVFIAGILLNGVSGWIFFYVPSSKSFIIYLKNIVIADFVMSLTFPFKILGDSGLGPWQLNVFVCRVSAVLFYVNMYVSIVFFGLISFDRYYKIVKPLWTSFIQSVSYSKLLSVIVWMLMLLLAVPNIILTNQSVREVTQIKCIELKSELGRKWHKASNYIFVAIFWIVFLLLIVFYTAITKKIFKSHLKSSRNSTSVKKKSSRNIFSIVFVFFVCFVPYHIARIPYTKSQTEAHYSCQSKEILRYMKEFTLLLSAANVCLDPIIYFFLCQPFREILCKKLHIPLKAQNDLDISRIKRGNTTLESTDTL

Homo sapiens [6] = species on record: Homo sapiens; test: (§3) Inhibition of cytosolic nucleotidase in MaMel.65-CD73 cell cytosolic extract (unknown origin) at 100 uM using AMP as substrate preincubated for 5 mins followed by substrate addition and measured after 60 mins by malachite green oxalate dye based colorimetric method relative to control
How it was run: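 Cytosolic extract of CRISPR CD73-knockout MaMel.65 melanoma cells, 15.25 µg, in 50 mM Tris pH 7.0 with 100 mM KCl and 5 mM MgCl2. […] After 60 min, heat-stopped at 95°C. Released phosphate read with malachite green/molybdate at 600 nm. Levamisole 1 mM plus NaF 5 mM served as positive control. Three experiments in duplicate.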

Homo sapiens [7] = species on record: Homo sapiens; details: 1 mM
Homo sapiens [8] = species on record: Homo sapiens; test: as §3, with “origin) at 5 mM using AMP” for “origin) at 100 uM using AMP”, “60 mins in presence of levamisole by malachite” for “60 mins by malachite”
How it was run: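 Cytosolic extract (15.25 µg) from CRISPR CD73-knockout melanoma cells in 50 mM Tris pH 7.0, 100 mM KCl, 5 mM MgCl2. […] Released phosphate read by malachite green/molybdate absorbance at 600 nm. Levamisole 1 mM plus NaF 5 mM as positive control; three independent experiments in duplicate.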

5'-nucleotidase [9] = target: T3, 5'-nucleotidase; test: Inhibition of CD73 in human tonsils using AMP as substrate preincubated for 30 mins followed by substrate addition and measured after 45 mins by lead nitrate-based histochemical analysis
How it was run: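 Human tonsil cryosections pre-incubated 30 min in Trizma-maleate sucrose buffer (40 mM Trizma maleate, 0.25 M sucrose, pH 7.4) with 2 mM levamisole plus inhibitor at 1, 10 or 100 nM. […] Pi deposit developed with 0.5% (NH4)2S. Read-out is mean grayscale pixel intensity of five matched germinal centers versus untreated control. One-way ANOVA with Dunnett's test.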

P2Y purinoceptor 6 [10] = target: T4, P2Y purinoceptor 6; test: Agonist activity at human P2Y6 receptor expressed in human 1321N1 cells assessed as induction of calcium mobilization at 3 uM by calcium-4 dye based FLIPR assay relative to control; type: functional, cell-based
[11] = target: T6, P2Y purinoceptor 14 (Homo sapiens) (UniProt Q15391); test: as §2, with “cells at 3 uM” for “cells”; type: cell-based
T6 sequence (whole entry): T5 sequence (Q15391 whole entry)

5'-nucleotidase [12] = target: T3, 5'-nucleotidase; test: Inhibition of CD73 in human tonsils at 100 nM using AMP as substrate preincubated for 30 mins followed by substrate addition and measured after 45 mins by lead nitrate-based histochemical analysis
How it was run: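 Tonsil cryosections pre-incubated 30 min in Trizma-maleate sucrose buffer (pH 7.4) with 2 mM levamisole and inhibitor. […] Deposit developed with 0.5% (NH4)2S and quantified as grayscale mean pixel intensity of five germinal centers versus control (ANOVA, Dunnett).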

T3 sequence (P21589 whole entry): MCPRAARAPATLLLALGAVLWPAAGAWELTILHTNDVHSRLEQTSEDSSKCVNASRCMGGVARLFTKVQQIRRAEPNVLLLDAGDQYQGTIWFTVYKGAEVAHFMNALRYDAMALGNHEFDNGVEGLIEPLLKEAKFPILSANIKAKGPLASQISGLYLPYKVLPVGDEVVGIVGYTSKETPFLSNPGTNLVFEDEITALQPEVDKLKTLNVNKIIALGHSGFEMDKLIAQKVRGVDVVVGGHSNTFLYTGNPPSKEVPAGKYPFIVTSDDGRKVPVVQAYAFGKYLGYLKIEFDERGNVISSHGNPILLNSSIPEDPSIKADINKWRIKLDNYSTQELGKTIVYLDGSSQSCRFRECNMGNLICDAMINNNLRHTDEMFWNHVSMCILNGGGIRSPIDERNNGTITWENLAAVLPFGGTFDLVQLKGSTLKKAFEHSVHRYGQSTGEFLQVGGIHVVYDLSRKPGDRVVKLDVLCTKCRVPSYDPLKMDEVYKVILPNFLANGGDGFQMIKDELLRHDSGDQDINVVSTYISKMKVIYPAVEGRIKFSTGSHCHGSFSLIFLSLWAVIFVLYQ
T4 sequence (Q15077 whole entry): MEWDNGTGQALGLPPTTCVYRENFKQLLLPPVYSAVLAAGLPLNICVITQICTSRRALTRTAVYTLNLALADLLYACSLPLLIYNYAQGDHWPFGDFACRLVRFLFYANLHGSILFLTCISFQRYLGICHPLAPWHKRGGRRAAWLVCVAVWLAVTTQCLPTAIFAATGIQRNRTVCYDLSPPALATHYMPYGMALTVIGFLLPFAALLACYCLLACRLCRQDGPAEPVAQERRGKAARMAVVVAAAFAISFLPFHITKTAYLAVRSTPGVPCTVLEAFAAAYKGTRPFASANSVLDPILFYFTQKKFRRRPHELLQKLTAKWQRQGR

Ki (5'-nucleotidase [3]) [nM]	Ki (5'-nucleotidase [4]) [nM]	EC50 (P2Y purinoceptor 6 [5]) [nM]	IC50 (P2Y purinoceptor 14) [nM]	inhibition (Homo sapiens [6]) [%]	inhibition (Homo sapiens [7]) [%]	Structure (SMILES)	Ki (5'-nucleotidase [1]) [nM]	inhibition [2] [%]	inhibition (Homo sapiens [8]) [%]	inhibition (5'-nucleotidase [9])	Activity (P2Y purinoceptor 6 [10]) [%]	inhibition [11]	inhibition (5'-nucleotidase [12])
5.33	4.51	203	362	4	–	O=c1[nH]c(=O)n([C@@H]2O[C@H](COP(=O)(O)CP(=O)(O)O)[C@@H](O)[C@H]2O)cc1F	14.8	> 50	–	–	–	–	–
–	–	–	–	–	70	c1ccc([C@H]2CN3CCSC3=N2)cc1	–	–	–	–	–	–	–
4.58	5.68	1390	6660	-3	–	O=C(Nc1ccn([C@@H]2O[C@H](COP(=O)(O)CP(=O)(O)O)[C@@H](O)[C@H]2O)c(=O)n1)c1ccccc1	13.9	> 50	–	–	–	–	–
–	–	–	–	–	–	[F-].[Na+]	–	–	70	–	–	–	–
–	–	–	–	–	–	Nc1ncnc2c1ncn2[C@@H]1O[C@H](COP(=O)(O)CP(=O)(O)O)[C@@H](O)[C@H]1O [PHOSPHOMETHYLPHOSPHONIC ACID ADENOSYL ESTER]	167	> 50	–	–	–	–	Active

Structure (SMILES)	Ki (5'-nucleotidase [3]) [nM]	Ki (5'-nucleotidase [4]) [nM]	EC50 (P2Y purinoceptor 6 [5]) [nM]	IC50 (P2Y purinoceptor 14) [nM]	inhibition (Homo sapiens [6]) [%]	inhibition (Homo sapiens [7]) [%]	Ki (5'-nucleotidase [1]) [nM]	inhibition [2] [%]	inhibition (Homo sapiens [8]) [%]	inhibition (5'-nucleotidase [9])	Activity (P2Y purinoceptor 6 [10]) [%]	inhibition [11]	inhibition (5'-nucleotidase [12])
Cn1c(=NOCc2ccccc2)ccn([C@@H]2O[C@H](COP(=O)(O)CP(=O)(O)O)[C@@H](O)[C@H]2O)c1=O	–	7.96	> 3000	> 3000	-2	–	3.67	> 50	–	Dose-dependent effect	3.6	inactive	–
